Experimental data reported in ChEMBL document CHEMBL2021799, “Exploring the interplay of physicochemical properties, membrane permeability and giardicidal activity of some benzimidazole derivatives” (Eur J Med Chem, 2012).
In brackets after ≈: the same amount, converted by molar mass.

Legend:
Caco-2 [1] = experiment: Influx ratio of permeability from basolateral to apical side over apical to basolateral side in human Caco2 cells at 100 uM up to 90 mins; settings: caco-2, 1.5 h
Giardia intestinalis [2] = experiment: Antiparasitic activity against Giardia duodenalis IMSS:0989 after 48 hrs; type: functional, organism-based; settings: IMSS:0989, 48 h
Summary of the method: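 G. duodenalis trophozoites grown in modified TYI-S-33 with 10% calf serum and bovine bile. 5 × 10⁴ trophozoites incubated 48 h at 37 °C with increasing compound concentrations; DMSO-treated trophozoites as negative control. An aliquot was then subcultured 48 h in fresh drug-free medium, trophozoites counted, and IC50 obtained by Probit analysis.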

Caco-2 [3] = experiment: Apparent permeability from apical to basolateral side of human Caco2 cells at 100 uM up to 90 mins; settings: caco-2, 1.5 h
[4] = Lipophilicity, logkw of the compound by RP-HPLC analysis
[5] = Aqueous solubility of the compound
[6] = Distribution coefficient, log D of the compound; settings: octanol/water
Caco-2 [7] = experiment: Apparent permeability from basolateral to apical side of human Caco2 cells at 100 uM up to 90 mins; settings: caco-2, 1.5 h
Caco-2 [8] = experiment: Efflux ratio of permeability from apical to basolateral side over basolateral to apical side in human Caco2 cells at 100 uM up to 90 mins; settings: caco-2, 1.5 h
Giardia intestinalis [9] = experiment: Ratio of metronidazole IC50 to compound IC50 for Giardia duodenalis IMSS:0989; type: functional
[10] = aqueous medium, not specified further

Row | SMILES | Ratio (Caco-2 [1]) | IC50 (Giardia intestinalis [2]) | Papp (Caco-2 [3]) | logKw [4] | solubility [5, 10] | log1/S ([5]; buffer) | logD [6] | Papp (Caco-2 [7]) | Ratio (Caco-2 [8]) | Ratio IC50 (Giardia intestinalis [9]) | solubility ([5]; buffer)
1 | Cc1nc2cc(Cl)c(Cl)cc2n1C | 0.71 | 55 nM | 7.98 ×10⁻⁶ cm/s | 2.24 | 0.0716 µg/mL (≈ 0.333 µM) | 6.47 | 3.86 | 11.2 ×10⁻⁶ cm/s | 1.4 | – | –
2 | Cc1nc2ccccc2n1C | 0.88 | 89 nM | 9.03 ×10⁻⁶ cm/s | 0.42 | 5790 µg/mL (≈ 39600 µM) | 1.4 | 1.77 | 10.2 ×10⁻⁶ cm/s | 1.13 | – | –
3 | CSc1nc2cc(Cl)ccc2n1C | 0.53 | 28 nM | 7.59 ×10⁻⁶ cm/s | 2.46 | 0.0172 µg/mL (≈ 0.0809 µM) | 7.09 | 4.11 | 14.2 ×10⁻⁶ cm/s | 1.87 | – | –
4 | Cn1c(S)nc2cc(Cl)ccc21 | 0.72 | 45 nM | 6.92 ×10⁻⁶ cm/s | 1.61 | 3.79 µg/mL (≈ 19.1 µM) | 4.71 | 3.14 | 9.57 ×10⁻⁶ cm/s | 1.38 | 61 | –
5 | Cc1nc2ccc(Cl)cc2n1C | – | 44 nM | – | – | – | – | – | – | – | – | –
6 | FC(F)(F)c1nc2ccccc2[nH]1 | – | – | – | 1.8 | 0.992 µg/mL (≈ 5.33 µM) | 5.27 | 3.36 | – | – | – | –
7 | Cn1c(C(F)(F)F)nc2ccc(Cl)cc21 | – | – | – | 2.37 | 0.033 µg/mL (≈ 0.141 µM) | 6.85 | 4.02 | – | – | – | –
8 | FC(F)(F)c1nc2cc(Cl)c(Cl)cc2[nH]1 | – | – | – | 2.78 | 0.0025 µg/mL (≈ 0.0098 µM) | 8 | 4.49 | – | – | – | –
9 | Cn1c(C(F)(F)F)nc2cc(Cl)ccc21 | – | – | – | 2.33 | 0.0412 µg/mL (≈ 0.176 µM) | 6.75 | 3.98 | – | – | – | –
10 | CCCSc1ccc2nc(NC(=O)OC)[nH]c2c1 [ALBENDAZOLE] | 1.35 | – | 3.14 ×10⁻⁶ cm/s | 1.95 | 0.75 µg/mL (≈ 2.83 µM) | 5.55 | 3.83 | 1.99 ×10⁻⁶ cm/s | 0.74 | – | –
11 | c1ccc2[nH]cnc2c1 [BENZIMIDAZOLE] | – | 137000 nM | – | 0.27 | 7600 µg/mL (≈ 64400 µM) | 1.45 | 1.37 | – | – | – | –
12 | COC(=O)Nc1nc2ccccc2[nH]1 [CARBENDAZIM] | – | – | – | 0.9 | – | 1.89 | 1.49 | – | – | – | 2441 µg/mL (≈ 12800 µM)
13 | COC(=O)Nc1nc2ccc(Sc3ccccc3)cc2[nH]1 [FENBENDAZOLE] | – | 56 nM | – | 2.44 | 0.025 µg/mL (≈ 0.0835 µM) | 7.07 | 3.93 | – | – | – | –
14 | COC(=O)Nc1nc2ccc(C(=O)c3ccccc3)cc2[nH]1 [MEBENDAZOLE] | – | 55 nM | 5.15 ×10⁻⁶ cm/s | 1.68 | – | – | 3.73 | 4.34 ×10⁻⁶ cm/s | – | – | –
15 | CC(C)NCC(O)COc1cccc2ccccc12 (centres undefined) [PROPRANOLOL] | 1.27 | – | – | – | – | – | – | 37.9 ×10⁻⁶ cm/s | 0.78 | – | –
